According to ChEMBL document CHEMBL1125932 (1991):
Values after ≈ are worked out from the molar mass of the structure shown.

Columns and labels:
Type in all cases: functional
HEL [1] = test: Concentration required to inhibit CMV (Davis) induced cytopathogenicity in HEL cells by 50%; conditions: Homo sapiens
ESM [2] = test: Concentration required to inhibit TK-HSV-1 (B2006) induced cytopathogenicity in ESM cells by 50%; conditions: Homo sapiens
Method in brief: (§1)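 Embryonic skin-muscle (ESM) cell cultures were infected with 100 CCID50 of virus (1 CCID50 being the infective dose for 50% of cultures).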

ESM [3] = test: Concentration required to cause 50% reduction in cellular DNA synthesis in ESM cells; conditions: Homo sapiens; read-out: MIC
Method in brief: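 In ESM cells, cellular DNA synthesis was monitored by incorporation of [methyl-3H]dThd. The value is the concentration causing a 50% reduction in incorporation.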

ESM [4] = test: Concentration required to inhibit VV induced cytopathogenicity in ESM cells by 50%.; conditions: Homo sapiens; method in brief: as §1
ESM [5] = test: Concentration required to inhibit HSV-2(196) induced cytopathogenicity in ESM cells by 50%; conditions: Homo sapiens; read-out: MIC; method in brief: as §1
HEL [6] = test: Concentration required to cause 50% reduction in HEL cell growth.; conditions: Homo sapiens; read-out: MIC
ESM [7] = test: Concentration required to cause a microscopically detectable alteration of normal cell morphology in ESM cells; conditions: Homo sapiens
Method in brief: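 ESM cells were examined under the microscope. The value is the minimum concentration causing a microscopically detectable change in normal cell morphology.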

ESM [8] = test: Concentration required to inhibit HSV-2(G) induced cytopathogenicity in ESM cells by 50%; conditions: Homo sapiens; read-out: MIC; method in brief: as §1
HEL [9] = test: Concentration required to inhibit CMV (AD-169) induced cytopathogenicity in HEL cells by 50%; conditions: Homo sapiens; read-out: MIC
ESM [10] = test: Concentration required to inhibit HSV-1 (McIntyre) induced cytopathogenicity in ESM cells by 50%; conditions: Homo sapiens; read-out: MIC; method in brief: as §1
ESM [11] = test: Concentration required to inhibit HSV-1 (KOS) induced cytopathogenicity in ESM cells by 50%; conditions: Homo sapiens; read-out: MIC; method in brief: as §1
HEL [12] = test: Concentration required to inhibit TK-VZV (YSR) induced cytopathogenicity in HEL cells by 50%; conditions: Homo sapiens
ESM [13] = test: Concentration required to inhibit HSV-2(lyons) induced cytopathogenicity in ESM cells by 50%; conditions: Homo sapiens; read-out: MIC; method in brief: as §1
ESM [14] = test: Concentration required to inhibit TK-HSV-1 ([…]) induced cytopathogenicity in ESM cells by 50%; conditions: Homo sapiens; method in brief: as §1
ESM [15] = test: Concentration required to inhibit HSV-1 (F) induced cytopathogenicity in ESM cells by 50%; conditions: Homo sapiens; read-out: MIC; method in brief: as §1
HEL [16] = test: Concentration required to inhibit VZV (YS) induced cytopathogenicity in HEL cells by 50%; conditions: Homo sapiens; read-out: MIC
HEL [17] = test: Concentration required to inhibit VZV (oka) induced cytopathogenicity in HEL cells by 50%; conditions: Homo sapiens; read-out: MIC
HEL [18] = test: Concentration required to inhibit TK-VZV (07-1) induced cytopathogenicity in HEL cells by 50%; conditions: Homo sapiens; read-out: MIC
ESM [19] = test: Concentration required to inhibit VV induced cytopathogenicity in ESM cells by 50%; conditions: Homo sapiens; method in brief: as §1
HEL [20] = test: Concentration required to cause 50% reduction in HEL cell growth; conditions: Homo sapiens

Row | SMILES | MIC (HEL [1]) | MIC (ESM [2]) | IC50 (DNA synthesis inhibition) (ESM [3]) | MIC (ESM [4]) | EC50 (ESM [5]) | 50% cell growth inhibitory concentration (CC50) (HEL [6]) | MIC (ESM [7]) | EC50 (ESM [8]) | EC50 (HEL [9]) | EC50 for inhibiting virus-induced cytopathogenicity (ESM [10]) | 50% inhibitory concentration against virus-induced cytopathogenicity (EC50) (ESM [11]) | MIC (HEL [12]) | EC50 (50% inhibition of virus cytopathogenicity) (ESM [13]) | MIC (ESM [14]) | EC50 (ESM [15]) | EC50 (HEL [16]) | EC50 (HEL [17]) | EC50 (HEL [18]) | MIC (ESM [19]) | MIC (HEL [20])
1 | Cc1cn2c(O)c3ncn(COCCO)c3nc2n1 | > 400 µg/mL | > 400 µg/mL | > 200 µg/mL | > 400 µg/mL | 0.7 µg/mL (≈ 2.66 µM) | > 200 µg/mL | > 400 µg/mL | 2 µg/mL (≈ 7.6 µM) | 200 µg/mL (≈ 760 µM) | 1 µg/mL | 0.7 µg/mL | > 400 µg/mL | 0.4 µg/mL | > 400 µg/mL | 0.7 µg/mL (≈ 2.66 µM) | 25 µg/mL (≈ 95 µM) | 20 µg/mL (≈ 76 µM) | 400 µg/mL (≈ 1520 µM) | – | –
2 | OCC(CO)OCn1cnc2c(O)n3ccnc3nc21 | 200 µg/mL (≈ 716 µM) | > 400 µg/mL | > 200 µg/mL | > 400 µg/mL | 2 µg/mL (≈ 7.16 µM) | > 200 µg/mL | > 400 µg/mL | 2 µg/mL (≈ 7.16 µM) | 150 µg/mL (≈ 537 µM) | 0.7 µg/mL | 0.7 µg/mL | 300 µg/mL (≈ 1070 µM) | 0.7 µg/mL | 150 µg/mL (≈ 537 µM) | 0.7 µg/mL (≈ 2.51 µM) | > 400 µg/mL | 400 µg/mL (≈ 1430 µM) | 400 µg/mL (≈ 1430 µM) | – | –
3 | OCCOCn1cnc2c(O)n3ccnc3nc21 | > 400 µg/mL | > 400 µg/mL | > 200 µg/mL | > 400 µg/mL | 70 µg/mL (≈ 281 µM) | > 200 µg/mL | > 400 µg/mL | 20 µg/mL (≈ 80.2 µM) | > 400 µg/mL | 20 µg/mL | 20 µg/mL | > 400 µg/mL | 10 µg/mL | > 400 µg/mL | 4 µg/mL (≈ 16 µM) | > 400 µg/mL | > 400 µg/mL | > 400 µg/mL | – | –
4 | CCOC(Cn1c(N)nc2c(ncn2COC(CO)CO)c1=O)OCC | > 400 µg/mL | > 400 µg/mL | > 100 µg/mL | > 400 µg/mL | 70 µg/mL (≈ 188 µM) | > 200 µg/mL | > 400 µg/mL | 70 µg/mL (≈ 188 µM) | > 400 µg/mL | 20 µg/mL | 70 µg/mL | > 400 µg/mL | 20 µg/mL | > 400 µg/mL | 20 µg/mL (≈ 53.9 µM) | > 400 µg/mL | > 400 µg/mL | > 400 µg/mL | – | –
5 | OC[C@H]1OC(n2cnc3c(O)n4ccnc4nc32)[C@H](O)[C@@H]1O (some centres not stated) | 400 µg/mL (≈ 1300 µM) | > 400 µg/mL | 150 µg/mL (≈ 488 µM) | – | > 400 µg/mL | – | > 400 µg/mL | > 400 µg/mL | 400 µg/mL (≈ 1300 µM) | > 400 µg/mL | > 400 µg/mL | > 400 µg/mL | > 400 µg/mL | > 400 µg/mL | > 400 µg/mL | > 400 µg/mL | > 400 µg/mL | > 400 µg/mL | > 400 µg/mL | > 200 µg/mL
6 | CCOC(Cn1c(N)nc2c(ncn2C2O[C@H](CO)[C@@H](O)[C@H]2O)c1=O)OCC (some centres not stated) | > 400 µg/mL | > 400 µg/mL | > 200 µg/mL | > 400 µg/mL | > 400 µg/mL | > 200 µg/mL | > 400 µg/mL | > 400 µg/mL | > 400 µg/mL | 100 µg/mL | > 400 µg/mL | > 200 µg/mL | 100 µg/mL | > 400 µg/mL | 100 µg/mL (≈ 250 µM) | > 200 µg/mL | > 200 µg/mL | > 200 µg/mL | – | –
7 | Cc1cn2c(O)c3ncn(C4O[C@H](CO)[C@@H](O)[C@H]4O)c3nc2n1 (some centres not stated) | > 200 µg/mL | > 400 µg/mL | 150 µg/mL (≈ 467 µM) | – | > 400 µg/mL | – | > 400 µg/mL | > 400 µg/mL | > 200 µg/mL | > 400 µg/mL | > 400 µg/mL | > 200 µg/mL | > 400 µg/mL | > 400 µg/mL | > 400 µg/mL | > 200 µg/mL | > 200 µg/mL | > 200 µg/mL | > 400 µg/mL | > 200 µg/mL
8 | CCOC(Cn1c(N)nc2c(ncn2COCCO)c1=O)OCC | > 400 µg/mL | > 400 µg/mL | > 200 µg/mL | > 400 µg/mL | 20 µg/mL (≈ 58.6 µM) | > 200 µg/mL | > 400 µg/mL | > 400 µg/mL | > 400 µg/mL | > 400 µg/mL | > 400 µg/mL | > 400 µg/mL | 20 µg/mL | > 400 µg/mL | 70 µg/mL (≈ 205 µM) | > 400 µg/mL | > 400 µg/mL | > 400 µg/mL | – | –
9 | Cc1cn2c(O)c3ncn(COC(CO)CO)c3nc2n1 | 5 µg/mL (≈ 17 µM) | 200 µg/mL (≈ 682 µM) | > 200 µg/mL | > 400 µg/mL | 0.07 µg/mL (≈ 0.239 µM) | > 200 µg/mL | > 400 µg/mL | 0.07 µg/mL (≈ 0.239 µM) | 4 µg/mL (≈ 13.6 µM) | 0.07 µg/mL | 0.07 µg/mL | 50 µg/mL (≈ 170 µM) | 0.07 µg/mL | 20 µg/mL (≈ 68.2 µM) | 0.07 µg/mL (≈ 0.239 µM) | 10 µg/mL (≈ 34.1 µM) | 4 µg/mL (≈ 13.6 µM) | 15 µg/mL (≈ 51.1 µM) | – | –
10 | Nc1nc2c(ncn2COCCO)c(=O)[nH]1 [ACYCLOVIR] | 15 µg/mL (≈ 66.6 µM) | 100 µg/mL (≈ 444 µM) | – | > 200 µg/mL | – | – | 400 µg/mL (≈ 1780 µM) | – | – | – | – | – | – | 40 µg/mL (≈ 178 µM) | – | – | – | – | – | –
11 | Nc1nc2c(ncn2COC(CO)CO)c(=O)[nH]1 [GANCICLOVIR] | 1 µg/mL (≈ 3.92 µM) | 7 µg/mL (≈ 27.4 µM) | – | 20 µg/mL (≈ 78.4 µM) | – | – | > 400 µg/mL | – | – | – | – | – | – | 1 µg/mL (≈ 3.92 µM) | – | – | – | – | – | –
